Among the data in ChEMBL document CHEMBL1134480, “Antiplasmodial activity and cytotoxicity of bis-, tris-, and tetraquinolines with linear or cyclic amino linkers” (J Med Chem, 2001) are Cytotoxicity, IC50 and cytotoxicity values, retold here.

Data set [1] in a line: In vitro cytotoxic activity against mouse peritoneal macrophages at a concentration 8 uM; Toxic. In kind it is toxicity.
The test system of data set [2] is Plasmodium falciparum. Description: (§1) In vitro growth inhibition of Plasmodium falciparum W2. In kind it is functional, organism-based. An outline of the steps: (§2)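 Asynchronous P. falciparum cultures in human erythrocytes (0.5% parasitemia, 1% final hematocrit) exposed to serially diluted drug for 24 h at 37 °C, then pulsed with 0.5 µCi [³H]hypoxanthine per well. Inhibition from incorporated radioactivity versus drug-free control on the same plate; IC50 from concentration-response curve; mean ± SD of three independent experiments. DMSO ≤0.1% final.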

Data set [3] is described as follows: In vitro cytotoxic activity against mouse peritoneal macrophages at a concentration 32 uM; Toxic. It counts as toxicity.
The species entered for data set [4] is Mus musculus. In words: In vitro cytotoxic activity against mouse peritoneal macrophages at a concentration 2 uM; Non-toxic. In kind it is functional.
For data set [5], the system named is Plasmodium falciparum. In words: (§3) In vitro growth inhibition of Plasmodium falciparum F32. In kind it is functional, organism-based. In a few lines:
as §2

For data set [6], the system named is MRC5. Description: Cytotoxicity against MRC-5 cells at concentration 32 uM. It counts as functional. Conditions: Homo sapiens. An outline of the steps: (§4)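 MRC-5 human embryonic lung diploid cells were seeded at 5000 per well. After 24 h the cells were washed and exposed to 2-fold drug dilutions in RPMI + 5% FCS, with final DMSO below 0.5%. Incubation was 7 days at 37 °C in 5% CO2. Viability was read by MTT absorbance at 540 nm.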

Data set [7] relates to MRC5. Description: Cytotoxicity against MRC-5 cells at concentration 0.5 uM. It counts as functional. The settings on record: Homo sapiens. In a few lines:
as §4

Data set [8] deals with MRC5. In words: Cytotoxicity against MRC-5 cells at concentration 8 uM. Conditions: Homo sapiens. In kind it is functional. In a few lines: as §4
Data set [9] concerns Plasmodium falciparum. In words: (§5) In vitro growth inhibition of Plasmodium falciparum D6. It counts as functional, organism-based. In a few lines:
as §2

Data set [10] concerns Plasmodium falciparum. In words: In vitro growth inhibition of Plasmodium falciparum FcB1R. It counts as functional, organism-based. An outline of the steps: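 Asynchronous P. falciparum cultures were grown in human erythrocytes at 0.5% parasitemia and 1% hematocrit. They were exposed to serial drug dilutions, with DMSO ≤0.1%, for 24 h at 37 °C before adding 0.5 µCi [3H]hypoxanthine per well. Inhibition was measured as incorporated radioactivity versus drug-free controls on the same plate. IC50 came from concentration–response curves, reported as mean ± SD of three independent experiments; FcB1R used several experiments.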

Data set [11] deals with MRC5. Description: Cytotoxicity against MRC-5 cells at concentration 1 uM. In kind it is functional. Conditions: Homo sapiens. An outline of the steps: as §4
A short description of data set [12]: In vitro cytotoxic activity against mouse peritoneal macrophages at a concentration 2 uM; Toxic. It counts as toxicity.
Data set [13] concerns Plasmodium falciparum. The data set is described as §5. It counts as functional, organism-based. The source holds these as a separate data set.
Data set [14] relates to Plasmodium falciparum. The description is as §3. In kind it is functional, organism-based. The source holds these as a separate data set.
Data set [15] has as its system Plasmodium falciparum. Described as §1. It counts as functional, organism-based. The source holds these as a separate data set.
The species named for data set [16] is Mus musculus. Description: In vitro cytotoxic activity against mouse peritoneal macrophages at a concentration 8 uM; Non-toxic. It counts as functional.
A short description of data set [17]: In vitro cytotoxicity against mouse peritoneal macrophages at concentration 8 uM; Toxic. In kind it is toxicity.
The nature of data set [18]: In vitro cytotoxicity against mouse peritoneal macrophages at concentration 32 uM; Toxic. In kind it is toxicity.
Data set [19] is described as follows: Inhibition of haem polymerization. An outline of the steps: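 Insoluble FcB1R trophozoite material (~4 × 10^7 parasites) was mixed with 0.3 mM bovine haematin in 60 mM sodium acetate, pH 5, plus drug at varied concentrations and 1% DMSO, then incubated 4 h at 37 °C. The washed pellet was treated with SDS, and polymerized haem was dissolved in NaOH and read at 404 nm. Values were corrected for endogenous haemozoin to give IC50. Data are the mean of two independent experiments, each run in duplicate.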

A short description of data set [20]: In vitro cytotoxic activity against mouse peritoneal macrophages at concentration 32 uM; Toxic. It counts as toxicity.

On to `O=C(CCN1CCCCC1)N1CCN(c2ccnc3cc(Cl)ccc23)CCN(c2ccnc3cc(Cl)ccc23)CC1`, for which the Cytotoxicity entry in [1] was “Toxic”; in data set [3] it was “Toxic”; in the data set listed under Mus musculus [4], “Not toxic”. Also, the IC50 (as a rule, the concentration that gives 50% inhibition) in the data set on Plasmodium falciparum [2] was 0.0502 µM; in the data set on Plasmodium falciparum [5], 0.0161 µM; in the data set with Plasmodium falciparum [9] it was 0.0189 µM; with Plasmodium falciparum [10] it was 0.0386 µM. In addition, the cytotoxicity at 32 µM in the data set on MRC5 [6] stood at 91%. Further, the cytotoxicity at 0.5 µM in the data set on MRC5 [7] was 0%. This compound also returned a cytotoxicity at 8 µM with MRC5 [8] of 87%. The compound also registered a cytotoxicity at 1 µM in the data set with MRC5 [11] of 0%.

On to `O=C(CCCCCCCCCCCN1CCCCC1)N1CCN(c2ccnc3cc(Cl)ccc23)CCN(c2ccnc3cc(Cl)ccc23)CC1`, for which the Cytotoxicity result in data set [12], in data set [1] and in [3] was “Toxic” each time. The compound also yielded a cytotoxicity at 32 µM in the data set with MRC5 [6] of 89%. In the data set with MRC5 [7], the cytotoxicity at 0.5 µM was determined as 0%. In addition, the cytotoxicity at 8 µM in the data set on MRC5 [8] was 92%. Further, it took 0.109 µM to reach half-maximal inhibition in the data set with Plasmodium falciparum [10] (IC50). The cytotoxicity at 1 µM in the data set with MRC5 [11] was 11%.

With `O=C(CCCCCCCC(=O)N1CCN(c2ccnc3cc(Cl)ccc23)CCN(c2ccnc3cc(Cl)ccc23)CC1)N1CCN(c2ccnc3cc(Cl)ccc23)CCN(c2ccnc3cc(Cl)ccc23)CC1`, the IC50 with Plasmodium falciparum [13] came to 0.0417 µM; in the data set on Plasmodium falciparum [14], 0.0463 µM; with Plasmodium falciparum [15], 0.0672 µM; in the data set on Plasmodium falciparum [10] it was 0.0226 µM. For the same compound, the Cytotoxicity entry in data set [3] was “Toxic”; in the data set filed under Mus musculus [4] it was “Not toxic”; in the data set listed under Mus musculus [16], “Not toxic”. Further, the cytotoxicity at 32 µM in the data set with MRC5 [6] came out at 0%. In the data set with MRC5 [7], this compound came in with a cytotoxicity at 0.5 µM of 0%. The compound further returned a cytotoxicity at 8 µM with MRC5 [8] of 0%. The cytotoxicity at 1 µM in the data set with MRC5 [11] stood at 0%.

`Clc1ccc2c(NCCCCNCCCNc3ccnc4cc(Cl)ccc34)ccnc2c1`: the Cytotoxicity entry is “Toxic” in data set [17], “Toxic” in data set [18] and “Not toxic” in the data set filed under Mus musculus [4]. This compound also displayed a cytotoxicity at 32 µM in the data set on MRC5 [6] of 100%. Also, the cytotoxicity at 0.5 µM in the data set with MRC5 [7] came out at 0%. In the data set with MRC5 [8], the cytotoxicity at 8 µM stood at 100%. The same compound came in with an IC50 in the data set with Plasmodium falciparum [10] of 0.057 µM. This compound returned a cytotoxicity at 1 µM with MRC5 [11] of 0%.

As for `Clc1ccc2c(N3CCNCCN(c4ccnc5cc(Cl)ccc45)CC3)ccnc2c1`, the IC50 in [19] amounted to 170 µM; with Plasmodium falciparum [14], 0.0646 µM; in the data set with Plasmodium falciparum [15], 0.17 µM; in the data set with Plasmodium falciparum [9], 0.0745 µM. Moreover, the Cytotoxicity result in the data set filed under Mus musculus [4] and in the data set filed under Mus musculus [16] was “Not toxic” in each case. In addition, the cytotoxicity at 32 µM in the data set with MRC5 [6] was 0%. Moreover, the cytotoxicity at 0.5 µM with MRC5 [7] was 0%. The cytotoxicity at 8 µM with MRC5 [8] was determined as 0%. The compound also showed a cytotoxicity at 1 µM in the data set on MRC5 [11] of 0%.

`O=C(CCCCCCCN1CCCCC1)N1CCN(c2ccnc3cc(Cl)ccc23)CCN(c2ccnc3cc(Cl)ccc23)CC1`: the Cytotoxicity entry in data set [12], in data set [1] and in data set [3] was “Toxic” in each case. In addition, the cytotoxicity at 32 µM in the data set with MRC5 [6] came to 91%. The compound further gave a cytotoxicity at 0.5 µM in the data set with MRC5 [7] of 0%. Moreover, the cytotoxicity at 8 µM in the data set on MRC5 [8] came out at 91%. 0.0811 µM corresponded to half-maximal inhibition in the data set on Plasmodium falciparum [10] (IC50). The same compound showed a cytotoxicity at 1 µM with MRC5 [11] of 0%.

For the compound `O=C(CCCC(=O)N1CCN(c2ccnc3cc(Cl)ccc23)CCN(c2ccnc3cc(Cl)ccc23)CC1)N1CCN(c2ccnc3cc(Cl)ccc23)CCN(c2ccnc3cc(Cl)ccc23)CC1`, the Cytotoxicity entry in the data set filed under Mus musculus [4] and in the data set listed under Mus musculus [16] was “Not toxic” each time. The IC50 in the data set on Plasmodium falciparum [14] turned out to be 0.0179 µM; in the data set on Plasmodium falciparum [15], 0.0292 µM; with Plasmodium falciparum [9], 0.0185 µM; with Plasmodium falciparum [10] it was 0.0183 µM. Also, the cytotoxicity at 32 µM in the data set with MRC5 [6] worked out at 0%. The cytotoxicity at 0.5 µM with MRC5 [7] was 0%. In addition, the cytotoxicity at 8 µM with MRC5 [8] turned out to be 0%. For the same compound, in the data set on MRC5 [11], the cytotoxicity at 1 µM stood at 0%.

In the case of `Clc1ccc2c(N3CCCNCCN(c4ccnc5cc(Cl)ccc45)CCCNCC3)ccnc2c1`, the figures for the Cytotoxicity result (in data set [20]; in the data set listed under Mus musculus [4]; in the data set listed under Mus musculus [16]) were “Toxic”, “Not toxic” and “Not toxic”, respectively. The cytotoxicity at 32 µM in the data set on MRC5 [6] was found to be 98%. Also, in the data set on MRC5 [7], the cytotoxicity at 0.5 µM was determined as 0%. Also, the cytotoxicity at 8 µM in the data set on MRC5 [8] stood at 0%. Besides, in the data set on Plasmodium falciparum [10], the IC50 is greater than 1 µM. In addition, the cytotoxicity at 1 µM in the data set with MRC5 [11] amounted to 0%.
